Several values for one entry are separate records, joined by “and”; a condition that tells them apart may be missing. Equal values may be shown once.
Assays:
[1] = biological target: influenza H1N1 virus neuraminidase (Influenza A virus, UniProt P03468); assay: Neuraminidase inhibition screening assay; format: biochemical
MDCK cells = assay: Cell viability assay; format: cell-based, canine; conditions: 24 h, MTT
How it was run: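 Confluent MDCK cells (grown in DMEM with 10% FBS, penicillin and streptomycin, 5% CO2) were exposed to graded concentrations of test compound for 24 h. Viability was measured by MTT. The maximum non-toxic dose was taken from this assay and then used in the infection assays.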

[2] = system: influenza virus A/Font Monmouth/47(H1N1, FM1); format: cell-based
neuraminidase = format: cell-based, influenza virus A/Font Monmouth/47(H1N1, FM1)
IAV nucleoprotein (NP) = assay: Indirect immunofluorescence of viral NP in H1N1-infected MDCK cells; format: cell-based, influenza virus A/Font Monmouth/47(H1N1, FM1); conditions: at MNTD, 8 h after infection, compared to virus group
How it was run: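 Confluent MDCK monolayers were infected with 100 μL of 100 TCID50 H1N1 for 2 h at 37 °C. Inoculum was removed and test compound was added at its maximum non-toxic dose in DMEM. At 8 h post-infection, cells were fixed in ice-cold acetone/methanol (40:60) for 15 min. Staining used mouse anti-NP monoclonal antibody (1:100 in PBS, 1 h), then Alexa Fluor 488 anti-mouse IgG (1:100, 1 h), with DAPI for nuclei; imaged by fluorescence microscopy.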

[3] = system: influenza A/Font Monmouth/47(H1N1, FM1) virus; design: species or system NIH mice; conditions: mouse, in vivo
[4] = Dose safety of curcumin in mice; format: in vivo; conditions: 100 mg/kg/day
[5] = system: influenza A/Font Monmouth/47(H1N1, FM1) virus; assay: Survival experiments in IAV-infected mice; format: in vivo, NIH mice; conditions: 100, 50 and 25 mg/kg/day, pre-infection and post-infection, oral gavage, 2 LD50, vs placebo
TNF-α = assay: Cytokine in lung homogenate of IAV-infected mice; format: in vivo; conditions: day 5 after infection; different doses, except 25 mg/kg/day
How it was run: (§1)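 Female SPF NIH mice (13–15 g) were infected with mouse-adapted IAV A/Font Monmouth/47 (H1N1, FM1). Controls were normal and placebo (saline, 0.5% Tween 80) groups. On day 5 post-infection, lungs were homogenised and centrifuged (4000×g, 15 min, 4 °C), and supernatants were stored at −80 °C. Cytokines were measured by anti-mouse ELISA kits; n = 10; mean ± SD of 3 separate experiments.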

IL-6 = assay: Cytokine in lung homogenate of IAV-infected mice; format: in vivo; conditions: day 5 after infection; different doses (100, 50, 25 mg/kg/day)
How it was run: as §1

IFN-γ = assay: Cytokine in lung homogenate of IAV-infected mice; format: in vivo; conditions: day 5 after infection; different doses (100, 50, 25 mg/kg/day)
How it was run: as §1

[6] = IC50, NA activity inhibition assay

Sequence of influenza H1N1 virus neuraminidase (P03468 whole entry): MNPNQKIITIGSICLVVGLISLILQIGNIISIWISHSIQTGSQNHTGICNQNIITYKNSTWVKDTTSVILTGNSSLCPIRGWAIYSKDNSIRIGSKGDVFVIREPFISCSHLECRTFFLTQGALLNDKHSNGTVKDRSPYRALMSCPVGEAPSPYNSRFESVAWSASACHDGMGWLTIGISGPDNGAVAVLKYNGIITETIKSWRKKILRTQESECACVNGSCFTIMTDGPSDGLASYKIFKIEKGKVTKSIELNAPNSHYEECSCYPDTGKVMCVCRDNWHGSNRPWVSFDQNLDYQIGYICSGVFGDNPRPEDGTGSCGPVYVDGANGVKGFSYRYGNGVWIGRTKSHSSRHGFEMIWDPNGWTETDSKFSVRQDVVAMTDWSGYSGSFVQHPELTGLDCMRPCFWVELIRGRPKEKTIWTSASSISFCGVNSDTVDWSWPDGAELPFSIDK

| Compound | IC50 [1, 6] [µM] | MNTD (maximum non-toxic dose) (MDCK cells) [µM] | decrease of mRNA expression level of M gene [2] | mRNA expression level of M gene [2] [µM] | decrease of NA activity (neuraminidase) | neuraminidase activity in cell supernatant (neuraminidase) [mU/mL] | viral NP localisation (immunofluorescence) (IAV nucleoprotein (NP)) | also measured |
| --- | --- | --- | --- | --- | --- | --- | --- | --- |
| O=C(/C=C/c1ccc(O)cc1)CC(=O)/C=C/c1ccc(O)cc1 [Bisdemethoxycurcumin] | 70.1 | 20 | about 2.13 fold | 0.47 ± 0.11 | 2.45 fold | 0.40 ± 0.01 | a strong green fluorescent signal was observed in the cytoplasm | – |
| COc1cc(/C=C/C(=O)CC(=O)/C=C/c2ccc(O)c(OC)c2)ccc1O [Curcumin-d6] | – | – | – | – | – | – | – | IC50 ([1]; NA activity inhibition assay): 18800 µM |
| [2H]C([2H])([2H])Oc1cc(/C=C/C(=O)CC(=O)/C=C/c2ccc(O)c(OC([2H])([2H])[2H])c2)ccc1O [Curcumin-d6] | – | – | – | – | – | – | – | pIC50 (expt.) ([1]; converted from IC50): 1.73 |
| COc1cc(/C=C/C(=O)CC(=O)/C=C/c2ccc(O)c(OC)c2)ccc1O [Curcumin] | 450 | 25 | about 5.26 fold | 0.19 ± 0.03 | about 2.04 fold | 0.48 ± 0.03 | less NP was observed in the cytoplasm | Lung index inhibition [3]: 22.42% and 23.6% and 35.75^** %; Lung pathological change degree [3]: 1.10 ± 0.39 and 0.92 ± 0.47 and 1.02 ± 0.55; weight and clinical symptoms (dose safety) [4]: remained stable in weight and showed no significant clinical symptoms; average survival time [5]: prolonged the average survival time; death protection rate [5]: promote the death protection rate significantly; TNF-α level in lung homogenate (TNF-α): significantly attenuated the increases; IL-6 level in lung homogenate (IL-6): significantly attenuated the increases; IFN-γ level in lung homogenate (IFN-γ): significantly attenuated the increases |
| COc1cc(/C=C/C(O)=C/C(=O)/C=C/c2ccc(O)cc2)ccc1O [Demethoxycurcumin] | 200 | – | – | – | – | – | – | – |
| COc1cc(/C=C/C(=O)CC(=O)CCc2ccc(O)c(OC)c2)ccc1O [Dihydrocurcumin] | – | 20 | ~1.20 fold | 0.83 ± 0.09 | ~1.81 fold | 0.54 ± 0.02 | a strong green fluorescent signal was observed in the cytoplasm | IC50 ([1]; NA activity inhibition assay): 219 µM; pIC50 (expt.) ([1]; converted from IC50): 3.66 |
| COc1ccc(/C=C/C(=O)/C=C(O)/C=C/c2ccc(OC)c(OC)c2)cc1OC [Dimethylcurcumin] | 1610 | – | – | – | – | – | – | – |
| COc1cc(CCC(=O)CC(O)CCc2ccc(O)c(OC)c2)ccc1O (centres unmarked) [Hexahydrocurcumin] | 33700 | – | – | – | – | – | – | IC50 ([1]; pIC50 (expt.), converted from IC50): 33900 µM |
| COc1cc(CCC(O)CC(O)CCc2ccc(O)c(OC)c2)ccc1O (centres unmarked) [Octahydrocurcumin] | 1530 | – | – | – | – | – | – | – |
| CCC(CC)O[C@@H]1C=C(C(=O)O)C[C@H](N)[C@H]1NC(C)=O [Oseltamivir carboxylate, reference compound] | – | – | about 11.11 fold | – | – | – | – | – |
| NC(=O)c1ncn([C@@H]2O[C@H](CO)[C@@H](O)[C@H]2O)n1 [Ribavirin, reference compound] | – | – | – | – | – | – | – | Lung index [3]: 0.94 ± 0.29; Lung index inhibition [3]: 43%; Lung pathological change degree [3]: 0.87 ± 0.52 |
| COc1cc(CCC(=O)CC(=O)CCc2ccc(O)c(OC)c2)ccc1O [Tetrahydrocurcumin] | 203 | – | – | – | – | – | – | – |
| Tetramethylcurcumin | – | 15 | about 3.85 fold | 0.26 ± 0.07 | 2.65 fold | 0.37 ± 0.06 | less NP was observed in the cytoplasm | IC50 ([1]; NA activity inhibition assay): 226 µM; pIC50 (expt.) ([1]; converted from IC50): 3.65 |

From publication PMC7125423 (Archives of Pharmacal Research, 2020)
